Source: ChEMBL document CHEMBL1132413, “Mechanism-based competitive inhibitors of glyoxalase I: intracellular delivery, in vitro antitumor activities, and stabilities in human serum and mouse serum” (J Med Chem, 1999)

Columns and labels:
B16 [1] = experiment: The compound was tested […] for 100% growth inhibition against B16 melanoma cells.; format: functional, Mus musculus
Procedure, shortened: (§1)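 B16 melanotic melanoma cells in log growth were plated at 5000 cells/well in RPMI 1640 with 10% heat-inactivated FCS and gentamycin at 37 °C under 5% CO2. Cells were exposed for 48 h to at least five drug concentrations, in triplicate, with fresh diethyl ester added at 0, 12, 24 and 36 h. Cells were trypsinized and counted on a Coulter counter. Percentage growth was calculated NCI-style against time-zero and no-drug controls. TGI is 100% growth inhibition and GI50 is 50%. Mean ± SD comes from separate experiments.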

B16 [2] = experiment: The compound was tested […] for 50% growth inhibition against B16 melanoma cells.; format: functional, Mus musculus; procedure, shortened: as §1
B16 [3] = experiment: The compound was tested […] for 50% cell killing against B16 melanoma cells.; format: functional, Mus musculus
Procedure, shortened: (§2)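 Cultured cells, not in vivo: log-phase cells seeded at 5000 cells/well in RPMI 1640/10% heat-inactivated FCS with gentamycin, 37 °C, 5% CO2. Exposed 48 h to at least five diethyl ester concentrations in triplicate, with fresh ester added at 0, 12, 24 and 36 h. B16 cells were trypsinised and L1210 cells washed. Counted by Coulter counter, viability by trypan blue. LC50 = concentration giving 50% cell killing.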

L1210 [4] = experiment: The compound was tested […] for 100% growth inhibition against L1210 murine leukemia cells.; format: functional, Mus musculus
Procedure, shortened: (§3)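 L1210 leukemia cells in log growth were seeded at 5000 cells/well in RPMI 1640 with 10% heat-inactivated FCS and gentamycin at 37 °C under 5% CO2. At least five concentrations spanning the GI50 were tested in triplicate for 48 h, with ester replenished at 0, 12, 24 and 36 h. Washed cells were Coulter-counted. PG = 100×(test−tzero)/(ctrl−tzero). TGI is 100% growth inhibition and GI50 is 50%. Mean ± SD comes from independent experiments.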

L1210 [5] = experiment: The compound was tested […] for 50% cell killing against L1210 murine leukemia cells.; format: functional, Mus musculus; procedure, shortened: as §2
L1210 [6] = experiment: The compound was tested […] for 50% growth inhibition against L1210 murine leukemia cells.; format: functional, Mus musculus; procedure, shortened: as §3
[7] = tested on: Glyoxalase I (Homo sapiens); experiment: The compound was tested for inhibitory activity against human glyoxalase I.
[8] = tested on: Glyoxalase I (Homo sapiens); experiment: as above; remark: listed apart in the source
[9] = tested on: Glyoxalase I (Homo sapiens); experiment: as above; remark: listed apart in the source

Structure (SMILES) | TGI (B16 [1]) | GI50 (B16 [2]) | LC50 (B16 [3]) | TGI (L1210 [4]) | LC50 (L1210 [5]) | GI50 (L1210 [6]) | Ki [7] | Ki [8] | Ki [9]
CCOC(=O)CNC(=O)C(CSC(=O)N(O)c1ccccc1)NC(=O)CCC(N)C(=O)OCC.Cl (configuration not stated) | >100 µM | >100 µM | >100 µM | 135 µM | 271 µM | 84 µM | 160 nM | 160 nM | 
CCOC(=O)CNC(=O)C(CSC(=O)N(O)c1ccc(Br)cc1)NC(=O)CCC(N)C(=O)OCC.Cl (configuration not stated) | 33 µM | 11 µM | 54 µM | 7 µM | 17 µM | 3 µM |  | 14 nM | 14 nM
CCOC(=O)CNC(=O)[C@@H](CSCc1ccc(Br)cc1)NC(=O)CCC(N)C(=O)OCC (some centres not stated) | 23 µM | 14 µM | 56 µM | 11 µM | 26 µM | 7 µM |  | 170 nM | 170 nM
CCOC(=O)CNC(=O)C(CSC(=O)N(O)c1ccc(Cl)cc1)NC(=O)CCC(N)C(=O)OCC.Cl (configuration not stated) | ~23 µM | 15 µM | ~47 µM | 27 µM | 54 µM | 7 µM |  | 46 nM | 46 nM
